Test results as given in ChEMBL document CHEMBL4261620, “Design, synthesis, and biological evaluation of 4-chloro-2H-thiochromenes featuring nitrogen-containing side chains as potent antifungal agents” (Bioorg Med Chem Lett, 2018).
In brackets after ≈: the same amount, converted by molar mass.

tested on: Candida albicans; experiment: Antifungal activity against Candida albicans cpcc 400616 after 2 to 7 days by broth microdilution method; format: functional
Summary of the method: (§1)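 Broth microdilution in 96-well plates per NCCLS. Compounds and fluconazole reference dissolved in DMSO, serially diluted in growth medium, then inoculum suspension added, final concentrations 128 to 0.25 µg/mL (twofold series). Incubated at 32°C. MIC read visually after 2-7 d.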

Compared with `ClC1=C(CN2CCCC2)CSc2ccc(Br)cc21`, `ClC1=C(CN2CCCCC2)CSc2ccc(Br)cc21` is 2-fold higher in MIC: 16 µg/mL (≈ 46.4 µM) for the first, 32 µg/mL (≈ 89.2 µM) for the second.

First: O=CC1=C(Cl)c2cc(Cl)ccc2SC1
Second: Cc1ccc2c(c1)C(Cl)=C(C=O)CS2
The MIC of the first is 2-fold higher: 64 µg/mL (≈ 261 µM) for the first, 32 µg/mL (≈ 142 µM) for the second.

`ClC1=C(Cn2ccnc2)CSc2ccc(Cl)cc21` and `CN1CCN(CC2=C(Cl)c3cc(Cl)ccc3SC2)CC1` are the same in MIC: 32 µg/mL (≈ 108 µM) for the first, 32 µg/mL (≈ 97.2 µM) for the second.

Compared with `OC(Cn1cncn1)(Cn1cncn1)c1ccc(F)cc1F` [FLUCONAZOLE], `CC(C)NCC1=C(Cl)c2cc(F)ccc2SC1` is 2-fold higher in MIC: 4 µg/mL (≈ 13.1 µM) for the first, 8 µg/mL (≈ 29.4 µM) for the second.

`CCN(CC)CC1=C(Cl)c2cc(Br)ccc2SC1` was tested, and the MIC was 16 µg/mL (≈ 46.1 µM).

tested on: Candida albicans; experiment: Antifungal activity against fluconazole-sensitive Candida albicans ATCC SC5314 after 2 to 7 days by broth microdilution method; format: functional; summary of the method: as §1

`ClC1=C(CN2CCCC2)CSc2ccc(Br)cc21` and `ClC1=C(CN2CCCCC2)CSc2ccc(Br)cc21` are the same in MIC: 8 µg/mL (≈ 23.2 µM) for the first, 8 µg/mL (≈ 22.3 µM) for the second.

First: O=CC1=C(Cl)c2cc(Cl)ccc2SC1
Second: Cc1ccc2c(c1)C(Cl)=C(C=O)CS2
The MIC of the first is 2-fold higher: 32 µg/mL (≈ 131 µM) for the first, 16 µg/mL (≈ 71.2 µM) for the second.

`ClC1=C(Cn2ccnc2)CSc2ccc(Cl)cc21` and `CN1CCN(CC2=C(Cl)c3cc(Cl)ccc3SC2)CC1` are the same in MIC: 16 µg/mL (≈ 53.8 µM) for the first, 16 µg/mL (≈ 48.6 µM) for the second.

Going from `OC(Cn1cncn1)(Cn1cncn1)c1ccc(F)cc1F` [FLUCONAZOLE] to `CC(C)NCC1=C(Cl)c2cc(F)ccc2SC1`, the MIC rises from 1 µg/mL (≈ 3.27 µM) to 2 µg/mL (≈ 7.36 µM) (2-fold).

For `CCN(CC)CC1=C(Cl)c2cc(Br)ccc2SC1`, the MIC was 8 µg/mL (≈ 23.1 µM).

tested on: Candida albicans; experiment: Antifungal activity against fluconazole-resistant Candida albicans 103 after 2 to 7 days by broth microdilution method; format: functional
Summary of the method: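 Broth microdilution per NCCLS. Compounds dissolved in DMSO, serially diluted in growth medium, then inoculum suspension added to give final concentrations of 128 to 0.25 µg/mL (twofold steps). Plates incubated at 32°C. MIC read by visual observation after 2-7 d. Fluconazole served as reference drug.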

`ClC1=C(CN2CCCC2)CSc2ccc(Br)cc21` and `ClC1=C(CN2CCCCC2)CSc2ccc(Br)cc21` are the same in MIC: 64 µg/mL (≈ 186 µM) for the first, 64 µg/mL (≈ 178 µM) for the second.

`O=CC1=C(Cl)c2cc(Cl)ccc2SC1` and `Cc1ccc2c(c1)C(Cl)=C(C=O)CS2` are the same in MIC: 64 µg/mL (≈ 261 µM) for the first, 64 µg/mL (≈ 285 µM) for the second.

`ClC1=C(Cn2ccnc2)CSc2ccc(Cl)cc21` and `CN1CCN(CC2=C(Cl)c3cc(Cl)ccc3SC2)CC1` are the same in MIC: 64 µg/mL (≈ 215 µM) for the first, 64 µg/mL (≈ 194 µM) for the second.

Going from `OC(Cn1cncn1)(Cn1cncn1)c1ccc(F)cc1F` [FLUCONAZOLE] to `CC(C)NCC1=C(Cl)c2cc(F)ccc2SC1`, the MIC rises from 32 µg/mL (≈ 104 µM) to 64 µg/mL (≈ 235 µM) (2-fold).

Work on `CCN(CC)CC1=C(Cl)c2cc(Br)ccc2SC1` yielded an MIC of 64 µg/mL (≈ 185 µM).

tested on: Cryptococcus neoformans; experiment: Antifungal activity against Cryptococcus neoformans cgmcc 2.3161 after 2 to 7 days by broth microdilution method; format: functional; summary of the method: as §1

First: ClC1=C(CN2CCCC2)CSc2ccc(Br)cc21
Second: ClC1=C(CN2CCCCC2)CSc2ccc(Br)cc21
The MIC of the first is 2-fold higher: 8 µg/mL (≈ 23.2 µM) for the first, 4 µg/mL (≈ 11.2 µM) for the second.

Compared with `O=CC1=C(Cl)c2cc(Cl)ccc2SC1`, `Cc1ccc2c(c1)C(Cl)=C(C=O)CS2` is 2-fold higher in MIC: 32 µg/mL (≈ 131 µM) for the first, 64 µg/mL (≈ 285 µM) for the second.

First: ClC1=C(Cn2ccnc2)CSc2ccc(Cl)cc21
Second: CN1CCN(CC2=C(Cl)c3cc(Cl)ccc3SC2)CC1
The MIC of the first is 2-fold higher: 8 µg/mL (≈ 26.9 µM) for the first, 4 µg/mL (≈ 12.1 µM) for the second.

First: OC(Cn1cncn1)(Cn1cncn1)c1ccc(F)cc1F [FLUCONAZOLE]
Second: CC(C)NCC1=C(Cl)c2cc(F)ccc2SC1
The MIC of the first is 4-fold lower: 1 µg/mL (≈ 3.27 µM) for the first, 4 µg/mL (≈ 14.7 µM) for the second.

In the case of `CCN(CC)CC1=C(Cl)c2cc(Br)ccc2SC1`, the MIC is reported as 4 µg/mL (≈ 11.5 µM).

tested on: Candida tropicalis; experiment: Antifungal activity against Candida tropicalis cgmcc 2.3739 after 2 to 7 days by broth microdilution method; format: functional; summary of the method: as §1

`ClC1=C(CN2CCCC2)CSc2ccc(Br)cc21` and `ClC1=C(CN2CCCCC2)CSc2ccc(Br)cc21` are the same in MIC: 128 µg/mL (≈ 371 µM) for the first, 128 µg/mL (≈ 357 µM) for the second.

Going from `O=CC1=C(Cl)c2cc(Cl)ccc2SC1` to `Cc1ccc2c(c1)C(Cl)=C(C=O)CS2`, the MIC rises from 32 µg/mL (≈ 131 µM) to 64 µg/mL (≈ 285 µM) (2-fold).

`ClC1=C(Cn2ccnc2)CSc2ccc(Cl)cc21` and `CN1CCN(CC2=C(Cl)c3cc(Cl)ccc3SC2)CC1` are the same in MIC: 64 µg/mL (≈ 215 µM) for the first, 64 µg/mL (≈ 194 µM) for the second.

`OC(Cn1cncn1)(Cn1cncn1)c1ccc(F)cc1F` [FLUCONAZOLE] and `CC(C)NCC1=C(Cl)c2cc(F)ccc2SC1` are the same in MIC: 2 µg/mL (≈ 6.53 µM) for the first, 2 µg/mL (≈ 7.36 µM) for the second.

`CCN(CC)CC1=C(Cl)c2cc(Br)ccc2SC1` gave an MIC of 64 µg/mL (≈ 185 µM).

tested on: Aspergillus fumigatus; experiment: Antifungal activity against Aspergillus fumigatus cgmcc 3.7795 after 2 to 7 days by broth microdilution method; format: functional; summary of the method: as §1

`ClC1=C(CN2CCCC2)CSc2ccc(Br)cc21` and `ClC1=C(CN2CCCCC2)CSc2ccc(Br)cc21` cannot be ordered by MIC: over 128 µg/mL for the first, over 128 µg/mL for the second.

`O=CC1=C(Cl)c2cc(Cl)ccc2SC1` and `Cc1ccc2c(c1)C(Cl)=C(C=O)CS2` cannot be ordered by MIC: over 128 µg/mL for the first, over 128 µg/mL for the second.

First: ClC1=C(Cn2ccnc2)CSc2ccc(Cl)cc21
Second: CN1CCN(CC2=C(Cl)c3cc(Cl)ccc3SC2)CC1
The MIC of the first is lower: 64 µg/mL (≈ 215 µM) for the first, over 128 µg/mL for the second.

Going from `OC(Cn1cncn1)(Cn1cncn1)c1ccc(F)cc1F` [FLUCONAZOLE] to `CC(C)NCC1=C(Cl)c2cc(F)ccc2SC1`, the MIC falls from over 128 µg/mL to 64 µg/mL (≈ 235 µM).

`CCN(CC)CC1=C(Cl)c2cc(Br)ccc2SC1` showed an MIC of over 128 µg/mL.

tested on: A549; experiment: Cytotoxicity against human A549 cells by MTT assay; format: cell-based

`O=CC1=C(Cl)c2cc(Cl)ccc2SC1` and `OC(Cn1cncn1)(Cn1cncn1)c1ccc(F)cc1F` [FLUCONAZOLE] cannot be ordered by IC50: over 100 µg/mL for the first, over 100 µg/mL for the second.

tested on: HepG2; experiment: Cytotoxicity against human HepG2 cells by MTT assay; format: cell-based

Compared with `O=CC1=C(Cl)c2cc(Cl)ccc2SC1`, `OC(Cn1cncn1)(Cn1cncn1)c1ccc(F)cc1F` [FLUCONAZOLE] is higher in IC50: 21.5 µg/mL (≈ 87.8 µM) for the first, over 100 µg/mL for the second.

tested on: HT-29; experiment: Cytotoxicity against human HT-29 cells by MTT assay; format: cell-based

Going from `O=CC1=C(Cl)c2cc(Cl)ccc2SC1` to `OC(Cn1cncn1)(Cn1cncn1)c1ccc(F)cc1F` [FLUCONAZOLE], the IC50 rises from 18.4 µg/mL (≈ 75.2 µM) to over 100 µg/mL.

tested on: H9c2; experiment: Cytotoxicity against rat H9c2 cells by MTT assay; format: cell-based

`O=CC1=C(Cl)c2cc(Cl)ccc2SC1` and `OC(Cn1cncn1)(Cn1cncn1)c1ccc(F)cc1F` [FLUCONAZOLE] cannot be ordered by IC50: over 100 µg/mL for the first, over 100 µg/mL for the second.
